Consider 38 sequences from the array DNA melting data of Ke et al. (doi:10.1101/2024.01.08.574731).

A short description of data set [1]: folding enthalpy; higher = less favourable; fluorescence melt of hairpins on a sequencing array, two-state fit. The following applies: sodium 0.088 M. In outline:
(§1)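 On a sequenced MiSeq flow cell, library hairpins with annealed Cy3 and quencher oligos were imaged for Cy3 fluorescence in 2.5 °C steps up to 60 °C, in 50 mM Na-HEPES pH 8.0, 25 mM NaCl. Normalisation used pre-quench Cy3 and control constructs. Bootstrapped two-state fits gave melting temperature and folding enthalpy, combined by inverse variance across four replicates and with fitted temperatures raised by 9.35 °C to match UV melts.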

A short description of data set [2]: melting temperature; fluorescence melt of hairpins on a sequencing array, two-state fit, raised by 9.35 °C to match UV melts. To be noted: sodium 0.088 M. An outline of the steps: as §1

On to GATCAAGGGGTTGATC ((((((....)))))), for which the folding enthalpy in data set [1] is -29.4 kcal/mol. Besides, the Tm in data set [2] is 42.8 °C.

In the case of GATCAAGGTTTGATC ((((((...)))))), the folding enthalpy in data set [1] is -28.5 kcal/mol. Moreover, the Tm in data set [2] turned out to be 42.4 °C.

GATCAAGTACTTGATC ((((((....)))))): the folding enthalpy in data set [1] was -45.2 kcal/mol. Also, the Tm in data set [2] is 51.9 °C.

In the case of GATCAAGTCTTGATC ((((((...)))))), the folding enthalpy in data set [1] was -30.4 kcal/mol. In addition, in data set [2], the Tm is 46.2 °C.

Turning to GATCAAGTCTTTGATC ((((((....)))))), the folding enthalpy in data set [1] was -43.8 kcal/mol. Further, the Tm in data set [2] worked out at 48.9 °C.

Consider GATCAAGTTCTTGATC ((((((....)))))), for which the folding enthalpy in data set [1] was -38.6 kcal/mol. In addition, the Tm in data set [2] was found to be 49.7 °C.

On to GATCAATAAGTTGATC ((((((....)))))), for which the folding enthalpy in data set [1] was -33.7 kcal/mol. For the same sequence, the Tm in data set [2] is 44.4 °C.

Take GATCAATAATTTGATC ((((((....)))))): in data set [1], the folding enthalpy was -34.8 kcal/mol. Besides, the Tm in data set [2] was 43.2 °C.

Take GATCAATAGATTGATC ((((((....)))))): in data set [1], the folding enthalpy was -31 kcal/mol. Moreover, in data set [2], the Tm was found to be 42.5 °C.

For GATCAATAGGTTGATC ((((((....)))))), the folding enthalpy in data set [1] was -34.3 kcal/mol. Moreover, the Tm in data set [2] was found to be 45.1 °C.

For the sequence GATCAATATATTGATC ((((((....)))))), the folding enthalpy in data set [1] is -47.1 kcal/mol. Also, the Tm in data set [2] turned out to be 49.1 °C.

As for GATCAATCATTGATC ((((((...)))))), the folding enthalpy in data set [1] is -27.1 kcal/mol. In data set [2], the Tm came to 42 °C.

For the sequence GATCAATCCTTTGATC ((((((....)))))), the folding enthalpy in data set [1] is -39.3 kcal/mol. Also, the Tm in data set [2] was 48.6 °C.

On to GATCAATCGATTGATC ((((((....)))))), for which the folding enthalpy in data set [1] is -53.5 kcal/mol. Besides, the Tm in data set [2] was determined as 51.3 °C.

With GATCAATCGCTTGATC ((((((....)))))), the folding enthalpy in data set [1] is -44.9 kcal/mol. Also, the Tm in data set [2] amounted to 45.5 °C.

On to GATCAATCTTTGATC ((((((...)))))), for which the folding enthalpy in data set [1] is -28.2 kcal/mol. The Tm in data set [2] came out at 44.6 °C.

With GATCAATGAGTTGATC ((((((....)))))), the folding enthalpy in data set [1] was -37.1 kcal/mol. Moreover, the Tm in data set [2] was determined as 48.4 °C.

Take GATCAATGATTGATC ((((((...)))))): in data set [1], the folding enthalpy was -29.9 kcal/mol. Moreover, the Tm in data set [2] amounted to 40.6 °C.

On to GATCAATGTTTGATC ((((((...)))))), for which the folding enthalpy in data set [1] is -30.8 kcal/mol. Besides, the Tm in data set [2] worked out at 43.8 °C.

In the case of GATCAATTAATTGATC ((((((....)))))), the folding enthalpy in data set [1] is -42 kcal/mol. In addition, in data set [2], the Tm is 48.8 °C.

As for GATCAATTAGTTGATC ((((((....)))))), the folding enthalpy in data set [1] is -35 kcal/mol. Further, the Tm in data set [2] came to 45.6 °C.

With GATCAATTGCTTGATC ((((((....)))))), the folding enthalpy in data set [1] was -33.7 kcal/mol. Further, the Tm in data set [2] is 43.5 °C.

On to GATCACAAAGTGATC ((((((...)))))), for which, in data set [1], the folding enthalpy was -38.2 kcal/mol. In addition, the Tm in data set [2] came out at 61 °C.

As for GATCACAACTGTGATC ((((((....)))))), the folding enthalpy in data set [1] is -37.4 kcal/mol. In addition, the Tm in data set [2] worked out at 58.9 °C.

Turning to GATCACAAGAGTGATC ((((((....)))))), the folding enthalpy in data set [1] is -33.1 kcal/mol. Besides, the Tm in data set [2] came to 54.5 °C.

Consider GATCACAAGTGTGATC ((((((....)))))), for which the folding enthalpy in data set [1] is -39 kcal/mol. For the same sequence, in data set [2], the Tm stood at 56.4 °C.

For the sequence GATCACACACGTGATC ((((((....)))))), the folding enthalpy in data set [1] was -35.8 kcal/mol. Moreover, in data set [2], the Tm amounted to 57.9 °C.

Regarding GATCACACCGTGATC ((((((...)))))), the folding enthalpy in data set [1] was -38.5 kcal/mol. Besides, the Tm in data set [2] came out at 60.6 °C.

With GATCACACTGGTGATC ((((((....)))))), the folding enthalpy in data set [1] was -36.1 kcal/mol. For the same sequence, the Tm in data set [2] worked out at 56.4 °C.

Turning to GATCACAGTTGTGATC ((((((....)))))), the folding enthalpy in data set [1] is -35.7 kcal/mol. In addition, in data set [2], the Tm is 60.4 °C.

Take GATCACATAGGTGATC ((((((....)))))): the folding enthalpy in data set [1] was -39.1 kcal/mol. Further, in data set [2], the Tm was determined as 55.8 °C.

On to GATCACATAGTGATC ((((((...)))))), for which, in data set [1], the folding enthalpy was -40 kcal/mol. Moreover, the Tm in data set [2] was 62.4 °C.

Take GATCACATGCGTGATC ((((((....)))))): the folding enthalpy in data set [1] was -38.4 kcal/mol. The Tm in data set [2] was 57.8 °C.

Turning to GATCACCAAGTGATC ((((((...)))))), the folding enthalpy in data set [1] is -36.8 kcal/mol. Also, in data set [2], the Tm was 52.5 °C.

Take GATCACCACTGTGATC ((((((....)))))): in data set [1], the folding enthalpy is -43.5 kcal/mol. Further, the Tm in data set [2] was determined as 56.1 °C.

As to GATCACCAGGGTGATC ((((((....)))))), in data set [1], the folding enthalpy was -36.5 kcal/mol. Besides, the Tm in data set [2] came out at 62.2 °C.

Regarding GATCACCATGTGATC ((((((...)))))), the folding enthalpy in data set [1] was -33 kcal/mol. For the same sequence, the Tm in data set [2] is 59.2 °C.

Take GATCACCCACGTGATC ((((((....)))))): the folding enthalpy in data set [1] was -47 kcal/mol. In data set [2], the Tm came to 56.5 °C.
